Legend:
Assay type in all cases: functional
MDA-MB-231 = experiment: Growth inhibition of human MDA-MB-231 cells assessed as cell growth at 10^-5 M after 48 hrs by SRB assay; conditions: MDA-MB-231, 48 h, read-out: Activity
[1] = Growth inhibition of human SF539 cells assessed as cell growth at 10^-8 M after 48 hrs by SRB assay; conditions: SF-539, 48 h, read-out: Activity
[2] = Growth inhibition of human OVCAR8 cells assessed as cell growth at 10^-5 M after 48 hrs by SRB assay; conditions: OVCAR-8, 48 h, read-out: Activity
[3] = Growth inhibition of human HCC2998 cells assessed as cell growth at 10^-5 M after 48 hrs by SRB assay; conditions: HCC 2998, 48 h, read-out: Activity
K562 = experiment: Growth inhibition of human K562 cells assessed as cell growth at 10^-5 M after 48 hrs by SRB assay; conditions: K562, 48 h, read-out: Activity
[4] = Growth inhibition of human UACC62 cells assessed as cell growth at 10^-6 M after 48 hrs by SRB assay; conditions: UACC-62, 48 h, read-out: Activity
SK-MEL-28 = experiment: Growth inhibition of human SK-MEL-28 cells assessed as cell growth at 10^-6 M after 48 hrs by SRB assay; conditions: SK-MEL-28, 48 h, read-out: Activity
SN12C = experiment: Growth inhibition of human SN12C cells assessed as cell growth at 10^-5 M after 48 hrs by SRB assay; conditions: read-out: Activity
786-0 = experiment: Growth inhibition of human 786-0 cells assessed as cell growth at 10^-6 M after 48 hrs by SRB assay; conditions: 786-0, 48 h, read-out: Activity
Procedure, shortened: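 Five-dose NCI panel protocol. Each dose (10^-4 to 10^-8 M, 10-fold steps) was given as 48 h continuous exposure, and protein was measured by SRB staining. Percentage growth at each level is [(Ti−Tz)/(C−Tz)]×100, where Tz is time-zero absorbance and C is untreated control.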

[5] = Cytotoxicity against human OVCAR3 cells after 48 hrs by SRB assay; conditions: OVCAR-3, 48 h
Procedure, shortened: (§1)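 NCI 60-cell-line panel of human tumour lines from nine cancer types. Continuous 48 h exposure at five 10-fold dilutions from 10^-4 to 10^-8 M, with 5-FU as positive control. SRB protein stain read spectrophotometrically at time zero, untreated control and each concentration. GI50, TGI and LC50 were derived from the [(Ti−Tz)/(C−Tz)]×100 growth relations, and out-of-range values are given as > or < the tested limits.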

[6] = Cytotoxicity against human UACC62 cells after 48 hrs by SRB assay; conditions: UACC-62, 48 h
Procedure, shortened: (§2)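 NCI 60-cell-line panel, 48 h continuous exposure to five 10-fold dilutions from 10^-4 to 10^-8 M. SRB protein staining was read spectrophotometrically, with time-zero, untreated-control and treated absorbances. GI50, TGI and LC50 were derived from the percentage-growth formulas. Values outside the tested range are expressed as more or less than the maximum or minimum concentration.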

[7] = Growth inhibition of human HCC2998 cells assessed as cell growth at 10^-6 M after 48 hrs by SRB assay; conditions: HCC 2998, 48 h, read-out: Activity
PC-3 = experiment: Cytotoxicity against human PC3 cells after 48 hrs by SRB assay; conditions: PC-3, 48 h; procedure, shortened: as §1
T47D = experiment: Cytotoxicity against human T47D cells after 48 hrs by SRB assay; procedure, shortened: as §2
RPMI-8226 = experiment: Growth inhibition of human RPMI8226 cells assessed as cell growth at 10^-6 M after 48 hrs by SRB assay; conditions: RPMI-8226, 48 h, read-out: Activity
[8] = Growth inhibition of human LOXIMVI cells assessed as cell growth at 10^-7 M after 48 hrs by SRB assay; conditions: LOX IMVI, read-out: Activity
[9] = Growth inhibition of human HCC2998 cells assessed as cell growth at 10^-7 M after 48 hrs by SRB assay; conditions: HCC 2998, 48 h, read-out: Activity
SK-OV-3 = experiment: Growth inhibition of human SKOV3 cells assessed as cell growth at 10^-4 M after 48 hrs by SRB assay; conditions: SK-OV-3, 48 h, read-out: Activity
[10] = read-out: LC50 (the source's name)
[11] = read-out: pLC50 (the source's name) (converted)

## Cc1ccc(-c2nc3ccc(Cl)cc3c(=O)n2/N=C/c2ccccc2)cc1
MDA-MB-231
  growth at 10 µM: 33%
[1]
  growth at 0.01 µM: 90%
[2]
  growth at 10 µM: 30%
[3]
  growth at 10 µM: 96%
K562
  growth at 10 µM: 72%
[4]
  growth at 1 µM: 80%
SK-MEL-28
  growth at 1 µM: 93%
SN12C
  growth at 10 µM: 51%
786-0
  growth at 1 µM: 90%
[5]; read-out: GI50
  GI50: 5.44 µM
[5]; [10]
  CC50: > 100 µM
[5]; read-out: TGI
  TGI: > 100 µM
[5]; read-out: pGI50 (converted)
  GI50: 5.5 µM
[5]; [11]
  CC50: > 100 µM
[5]; read-out: pTGI
  TGI: > 100 µM
[6]; read-out: GI50
  GI50: 25.8 µM
[6]; [10]
  CC50: > 100 µM
[6]; read-out: TGI
  TGI: > 100 µM
[6]; read-out: pGI50 (converted)
  GI50: 25.7 µM
[6]; [11]
  CC50: > 100 µM
[6]; read-out: pTGI
  TGI: > 100 µM
[7]
  growth at 1 µM: 96%
PC-3; read-out: GI50
  GI50: 83 µM
PC-3; [10]
  CC50: > 100 µM
PC-3; read-out: TGI
  TGI: > 100 µM
PC-3; read-out: pGI50 (converted)
  GI50: 83.2 µM
PC-3; [11]
  CC50: > 100 µM
PC-3; read-out: pTGI
  TGI: > 100 µM
T47D; read-out: GI50
  GI50: 3.82 µM
T47D; [10]
  CC50: > 100 µM
T47D; read-out: TGI
  TGI: > 100 µM
T47D; read-out: pGI50 (converted)
  GI50: 3.8 µM
T47D; [11]
  CC50: > 100 µM
T47D; read-out: pTGI
  TGI: > 100 µM
RPMI-8226
  growth at 1 µM: 90%
[8]
  growth at 0.1 µM: 93%
[9]
  growth at 0.1 µM: 102%
SK-OV-3
  growth at 100 µM: -37%
